Experimental data reported in ChEMBL document CHEMBL5653631, “A Potent and Selective ULK1 Inhibitor Suppresses Autophagy and Sensitizes Cancer Cells to Nutrient Stress” (iScience, 2018).
One block for each compound: values may come before it.

How the values were obtained:
[1] = target: RAF proto-oncogene serine/threonine-protein kinase (Homo sapiens) (UniProt P04049); test: Inhibition of human recombinant RAF1 at 500 nM related to control ULK1
[2] = target: 5'-AMP-activated protein kinase catalytic subunit alpha-2 (Homo sapiens) (UniProt P54646); test: Inhibition of human recombinant AMPKa2 at 40 nM related to control ULK1
Method in brief: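 Radiometric activity assays in a panel of 327 human recombinant kinases, each run in duplicate at one inhibitor concentration. Activity remaining is expressed as percent of vehicle control, and percent inhibition is calculated as 100% minus percent activity remaining.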

[3] = target: cAMP-dependent protein kinase catalytic subunit beta (Homo sapiens) (UniProt P22694); test: Inhibition of human recombinant PKACbeta at 40 nM related to control ULK1
[4] = target: Vascular endothelial growth factor receptor 1 (Homo sapiens) (UniProt P17948); test: Inhibition of human recombinant FLT1 at 15 nM in presence of ATP by radiometric assay relative to control
[5] = target: T1, Testis-specific serine/threonine-protein kinase 2 (Homo sapiens) (UniProt Q96PF2); test: Inhibition of human recombinant TSSK2 at 15 nM in presence of ATP by radiometric assay relative to control
T1 sequence (whole entry): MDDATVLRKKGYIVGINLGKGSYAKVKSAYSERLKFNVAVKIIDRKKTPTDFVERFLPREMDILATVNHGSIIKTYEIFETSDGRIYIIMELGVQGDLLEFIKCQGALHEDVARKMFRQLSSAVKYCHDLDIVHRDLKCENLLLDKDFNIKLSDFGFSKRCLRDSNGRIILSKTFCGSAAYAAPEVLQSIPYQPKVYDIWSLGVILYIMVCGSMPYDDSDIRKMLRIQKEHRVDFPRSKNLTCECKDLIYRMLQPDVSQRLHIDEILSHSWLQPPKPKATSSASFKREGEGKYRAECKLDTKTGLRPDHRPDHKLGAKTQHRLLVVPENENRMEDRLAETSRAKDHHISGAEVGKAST

[6] = target: T2, Dual specificity tyrosine-phosphorylation-regulated kinase 3 (Homo sapiens) (UniProt O43781); test: Inhibition of human recombinant DYRK3 at 15 nM related to control ULK1
T2 sequence (whole entry): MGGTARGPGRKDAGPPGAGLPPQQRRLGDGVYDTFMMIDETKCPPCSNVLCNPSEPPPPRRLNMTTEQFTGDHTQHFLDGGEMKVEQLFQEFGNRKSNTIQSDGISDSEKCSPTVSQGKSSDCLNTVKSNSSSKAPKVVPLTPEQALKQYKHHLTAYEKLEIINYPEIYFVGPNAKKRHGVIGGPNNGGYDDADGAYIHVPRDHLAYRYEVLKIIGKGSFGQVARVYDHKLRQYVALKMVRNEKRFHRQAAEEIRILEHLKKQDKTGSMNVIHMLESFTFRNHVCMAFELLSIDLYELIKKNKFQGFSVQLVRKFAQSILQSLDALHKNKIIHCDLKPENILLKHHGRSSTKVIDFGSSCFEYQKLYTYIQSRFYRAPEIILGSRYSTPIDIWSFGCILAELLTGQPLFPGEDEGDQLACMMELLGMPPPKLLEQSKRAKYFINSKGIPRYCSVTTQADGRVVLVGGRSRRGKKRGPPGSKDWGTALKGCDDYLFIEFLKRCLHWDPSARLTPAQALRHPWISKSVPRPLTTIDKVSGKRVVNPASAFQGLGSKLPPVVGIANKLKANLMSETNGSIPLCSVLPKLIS

[7] = target: T3, Dual specificity mitogen-activated protein kinase kinase 6 (Homo sapiens) (UniProt P52564); test: Inhibition of human recombinant MAP2K6 at 15 nM related to control ULK1
T3 sequence (whole entry): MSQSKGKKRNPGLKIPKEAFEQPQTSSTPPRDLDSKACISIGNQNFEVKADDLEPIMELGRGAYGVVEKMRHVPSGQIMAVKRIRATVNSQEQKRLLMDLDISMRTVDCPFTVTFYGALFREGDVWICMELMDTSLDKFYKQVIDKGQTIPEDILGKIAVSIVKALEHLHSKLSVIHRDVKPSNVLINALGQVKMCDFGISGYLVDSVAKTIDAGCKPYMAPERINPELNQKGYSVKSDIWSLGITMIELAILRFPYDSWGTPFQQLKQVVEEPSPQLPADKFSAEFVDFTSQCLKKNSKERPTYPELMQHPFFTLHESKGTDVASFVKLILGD

[8] = target: T4, MAP/microtubule affinity-regulating kinase 4 (Homo sapiens) (UniProt Q96L34); test: Inhibition of human recombinant MARK4 at 15 nM related to control ULK1
T4 sequence (whole entry): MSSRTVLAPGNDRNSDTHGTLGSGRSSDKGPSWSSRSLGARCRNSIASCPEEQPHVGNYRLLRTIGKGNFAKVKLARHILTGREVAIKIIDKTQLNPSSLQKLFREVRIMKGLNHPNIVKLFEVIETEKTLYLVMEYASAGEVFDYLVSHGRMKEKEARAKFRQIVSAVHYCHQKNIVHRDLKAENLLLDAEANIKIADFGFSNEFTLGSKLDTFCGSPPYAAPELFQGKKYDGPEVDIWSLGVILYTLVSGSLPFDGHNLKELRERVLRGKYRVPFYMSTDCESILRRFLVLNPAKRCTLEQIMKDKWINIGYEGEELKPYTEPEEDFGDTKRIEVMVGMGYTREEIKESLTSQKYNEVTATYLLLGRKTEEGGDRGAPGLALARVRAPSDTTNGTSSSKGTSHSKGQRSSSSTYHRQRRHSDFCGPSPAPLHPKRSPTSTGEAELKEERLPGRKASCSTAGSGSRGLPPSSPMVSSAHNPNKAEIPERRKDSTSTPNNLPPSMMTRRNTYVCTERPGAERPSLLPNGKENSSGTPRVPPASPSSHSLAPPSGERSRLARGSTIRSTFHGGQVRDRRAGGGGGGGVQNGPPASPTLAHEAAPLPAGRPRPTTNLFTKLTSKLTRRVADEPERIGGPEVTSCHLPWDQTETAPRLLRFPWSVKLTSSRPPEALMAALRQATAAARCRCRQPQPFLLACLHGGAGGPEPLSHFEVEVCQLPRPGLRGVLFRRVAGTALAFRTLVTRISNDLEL

Sequence of RAF proto-oncogene serine/threonine-protein kinase (Homo sapiens) (P04049 whole entry): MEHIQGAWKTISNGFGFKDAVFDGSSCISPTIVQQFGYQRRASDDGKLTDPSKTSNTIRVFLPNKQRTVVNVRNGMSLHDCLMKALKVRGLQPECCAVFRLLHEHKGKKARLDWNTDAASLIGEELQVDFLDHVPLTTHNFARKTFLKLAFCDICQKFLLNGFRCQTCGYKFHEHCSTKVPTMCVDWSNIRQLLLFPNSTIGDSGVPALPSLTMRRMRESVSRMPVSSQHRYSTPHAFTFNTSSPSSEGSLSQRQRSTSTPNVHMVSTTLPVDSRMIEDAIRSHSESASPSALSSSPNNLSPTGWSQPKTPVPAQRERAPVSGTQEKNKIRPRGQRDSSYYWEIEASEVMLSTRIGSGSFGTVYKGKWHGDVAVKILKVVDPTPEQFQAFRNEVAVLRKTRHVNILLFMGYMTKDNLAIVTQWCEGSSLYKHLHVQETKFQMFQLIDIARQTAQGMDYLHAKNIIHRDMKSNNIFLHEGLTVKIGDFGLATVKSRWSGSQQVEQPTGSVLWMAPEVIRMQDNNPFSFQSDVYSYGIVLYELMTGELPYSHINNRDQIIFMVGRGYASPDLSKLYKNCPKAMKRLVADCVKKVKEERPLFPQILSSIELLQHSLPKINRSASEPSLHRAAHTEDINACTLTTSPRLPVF
Sequence of 5'-AMP-activated protein kinase catalytic subunit alpha-2 (Homo sapiens) (P54646 whole entry, looked up): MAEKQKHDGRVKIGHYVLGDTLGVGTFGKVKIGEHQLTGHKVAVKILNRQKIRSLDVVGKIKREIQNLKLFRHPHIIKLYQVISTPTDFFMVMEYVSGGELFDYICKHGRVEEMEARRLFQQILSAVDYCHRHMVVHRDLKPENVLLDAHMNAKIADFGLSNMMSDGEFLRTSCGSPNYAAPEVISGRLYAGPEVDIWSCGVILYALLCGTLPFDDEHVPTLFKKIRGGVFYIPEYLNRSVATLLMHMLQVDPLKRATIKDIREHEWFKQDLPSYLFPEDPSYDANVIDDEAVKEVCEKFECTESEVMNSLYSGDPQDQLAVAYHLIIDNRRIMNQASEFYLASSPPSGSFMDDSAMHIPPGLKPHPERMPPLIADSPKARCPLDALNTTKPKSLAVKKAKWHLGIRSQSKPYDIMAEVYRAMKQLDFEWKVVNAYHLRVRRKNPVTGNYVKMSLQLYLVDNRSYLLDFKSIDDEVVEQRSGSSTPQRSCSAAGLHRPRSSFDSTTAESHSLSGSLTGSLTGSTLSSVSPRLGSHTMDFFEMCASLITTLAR
Sequence of Vascular endothelial growth factor receptor 1 (Homo sapiens) (P17948 whole entry): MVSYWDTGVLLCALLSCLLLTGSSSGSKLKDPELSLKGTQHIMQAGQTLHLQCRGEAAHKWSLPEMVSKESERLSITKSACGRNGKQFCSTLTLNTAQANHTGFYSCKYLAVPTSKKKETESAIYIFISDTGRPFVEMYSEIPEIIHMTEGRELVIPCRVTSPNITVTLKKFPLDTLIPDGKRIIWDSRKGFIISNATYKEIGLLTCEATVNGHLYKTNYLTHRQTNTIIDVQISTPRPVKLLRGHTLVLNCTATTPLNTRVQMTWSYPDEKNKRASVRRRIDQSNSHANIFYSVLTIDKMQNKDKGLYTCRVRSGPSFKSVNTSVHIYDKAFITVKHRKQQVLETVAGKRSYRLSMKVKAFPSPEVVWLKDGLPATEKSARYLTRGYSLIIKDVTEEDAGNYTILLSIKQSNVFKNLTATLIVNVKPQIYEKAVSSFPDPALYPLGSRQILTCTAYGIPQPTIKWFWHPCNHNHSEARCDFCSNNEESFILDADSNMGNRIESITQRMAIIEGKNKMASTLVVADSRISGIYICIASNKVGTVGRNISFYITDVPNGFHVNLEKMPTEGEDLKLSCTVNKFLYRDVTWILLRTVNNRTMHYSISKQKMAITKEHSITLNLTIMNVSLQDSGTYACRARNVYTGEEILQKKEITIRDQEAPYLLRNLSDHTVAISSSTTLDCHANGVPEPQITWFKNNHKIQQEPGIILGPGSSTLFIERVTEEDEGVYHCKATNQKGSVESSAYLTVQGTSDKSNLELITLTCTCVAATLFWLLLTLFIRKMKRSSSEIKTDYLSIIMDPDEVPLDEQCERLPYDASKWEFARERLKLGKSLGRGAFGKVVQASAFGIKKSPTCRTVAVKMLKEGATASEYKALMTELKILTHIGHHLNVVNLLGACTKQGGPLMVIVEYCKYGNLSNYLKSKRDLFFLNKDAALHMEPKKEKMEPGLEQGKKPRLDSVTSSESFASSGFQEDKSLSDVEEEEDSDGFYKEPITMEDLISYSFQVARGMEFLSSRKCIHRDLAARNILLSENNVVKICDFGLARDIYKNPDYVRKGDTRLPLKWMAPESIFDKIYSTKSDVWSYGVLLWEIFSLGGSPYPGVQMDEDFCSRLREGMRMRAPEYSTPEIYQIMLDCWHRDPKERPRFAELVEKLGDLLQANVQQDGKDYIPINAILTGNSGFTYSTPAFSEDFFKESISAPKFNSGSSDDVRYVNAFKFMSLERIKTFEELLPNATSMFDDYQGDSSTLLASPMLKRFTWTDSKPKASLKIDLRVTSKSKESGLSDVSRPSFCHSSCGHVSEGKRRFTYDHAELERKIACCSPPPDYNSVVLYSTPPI

fold change (FC) [1]: 0.15
SMILES: CNC(=O)c1ccccc1Oc1nc(Nc2cc(OC)c(OC)c(OC)c2)ncc1Br

fold change (FC) [2]: 0.1 | fold change (FC) [3]: 0
SMILES: O=C(N[C@@H](C1CC1)C(F)(F)F)c1cc(-c2cnn3cc(-c4ccc(F)cc4)cnc23)cs1

inhibition [4]: 9% | inhibition [5]: 1% | fold change (FC) [6]: 0.26 | fold change (FC) [7]: 0.06 | fold change (FC) [8]: 0.48
SMILES: CC(C)[C@H](NC(=O)c1cc(-c2cnn3cc(-c4ccc(OCCN5CCCCC5)cc4)cnc23)cs1)C(F)(F)F
